TLR4 MyD88 comp: blocks binding of human TLR4 to MyD88 | HeLa CL3-4 TLR4/MyD88 BLA complementation, FRET ratio | inhibition, % at 8.4 µM | hit rate 0.18% among 200,000 | AID 861; in the data active means inhibition above about 25%;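 further: 0% = vehicle and 100% = reference inhibitor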
TLR9-MyD88 block: blocks human TLR9 binding to MyD88. inhibition, % at 4.98 µM. Q9NR96+Q99836. hit rate 0.21% among 340,000. CHO BLA complementation TLR9-MyD88, CCF4 FRET ratio;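 active means inhibition above the mean over all tested compounds plus 3 SD, cut at about 21% in these data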;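 further: 0% = DMSO only wells and 100% = clavulanate BLA inhibitor control wells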
Dynein transport: dynein cargo transport inhibition; 3617.4 mouse cells, GR-EGFP nuclear translocation imaging; test concentration mostly 20 µM; stimulated with dexamethasone, 1 µM; stronger effect = lower value; z-score, hits read low; hit rate 0.47% among 220,000;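 active means plate z-score of nuclear minus cytoplasmic receptor signal below a set negative limit, without overly bright fluorescence or cell loss, cut at about -3.5 in these data, passing the limit was not always enough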;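 further: z-score of nuclear minus cytoplasmic ring GR-EGFP intensity difference per well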
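Buffer or medium: tet-free, stripped-serum medium; Also added: dexamethasone, 1.0 µM final; Technique: high-content fluorescence imaging after fixation; Times: 48 h induction, 1 h compound, 30 min dex at 37 °C; Read-out: per-cell GR-EGFP intensity, nucleus versus surrounding cytoplasmic ring, well-averaged.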
ABHD5 PLIN5 PPI: blocks binding of human ABHD5 to perilipin-5. Q00G26+Q8WTS1. inhibition, % at 4 µM. Split G. princeps luciferase complementation, luminescence, 4 h. hit rate 0.78% among 360,000. AID 602281;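 active means inhibition above the mean inhibition across every tested compound plus 3 SD, cut at about 22% in these data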;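 further: 0% = DMSO only wells and the 100% control is not disclosed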
NOD2 RIPK2 PPI: NOD2-RIPK2 protein interaction inhibition | O43353 | CHO BLA complementation NOD2-RIPK2, CCF4 ratio | inhibition, % at 4.98 µM | hit rate 0.38% among 360,000; in the data active means inhibition above about 21%;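 further: 0% = vehicle only and 100% = reference blocker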
Target sequence (O43353 whole entry, looked up): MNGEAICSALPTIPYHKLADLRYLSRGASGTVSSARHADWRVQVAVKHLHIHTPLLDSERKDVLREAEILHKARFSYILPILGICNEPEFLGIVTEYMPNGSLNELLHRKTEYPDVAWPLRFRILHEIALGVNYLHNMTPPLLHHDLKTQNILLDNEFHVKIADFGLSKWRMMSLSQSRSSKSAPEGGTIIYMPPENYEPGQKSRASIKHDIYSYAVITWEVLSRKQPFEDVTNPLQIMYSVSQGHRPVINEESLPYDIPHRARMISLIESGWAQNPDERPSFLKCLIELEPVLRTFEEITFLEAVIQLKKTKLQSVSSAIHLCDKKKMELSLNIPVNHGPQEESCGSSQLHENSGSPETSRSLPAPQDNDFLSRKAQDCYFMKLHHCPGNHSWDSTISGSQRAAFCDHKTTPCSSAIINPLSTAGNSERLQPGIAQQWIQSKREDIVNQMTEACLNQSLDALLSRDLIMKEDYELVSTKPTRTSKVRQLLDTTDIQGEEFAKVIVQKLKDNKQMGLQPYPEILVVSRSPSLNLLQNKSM
Beta2AR agonist: human beta-2 adrenergic receptor agonism by FAP. P07550. hit rate 0.43% among 340,000. Am2.2-beta2AR cells, FAP receptor internalization, flow cytometry. response, % (test concentration not listed);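 active means response above a set limit, near 3 SD of response in nonfluorescent compounds, cut at about 42% in these data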
ABHD5-PLIN5 conf: ABHD5-PLIN5 interaction inhibition, confirmed | biochemical ABHD5-PLIN5 interaction, luminescence | hit rate 67% among 2,200 | inhibition, % at 4 µM | shares compounds with ABHD5 PLIN5 PPI; in the data active means inhibition above about 23%;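 further: 0% = DMSO vehicle wells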
HNF4 split-luc: HNF4 split-luciferase signal hit, counter-screen; shares compounds with ABHD5 PLIN5 PPI; HNF4 dimerization, luminescence, biochemical; inhibition, % at 4 µM; hit rate 77% among 2,200; AID 651674;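 active means mean inhibition across replicate wells exceeding the computed hit threshold, cut at about 13% in these data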;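 further: light from luciferase halves that rejoin when HNF4 fusion proteins dimerize; 0% = DMSO only wells and the 100% control is not given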
An asterisk follows results filed as active; · = no result given. This is a sample that favours compounds with a hit; in the whole collection about 1.6% have one here.

SMILES	TLR4 MyD88 comp	TLR9-MyD88 block	Dynein transport	ABHD5 PLIN5 PPI	NOD2 RIPK2 PPI	Beta2AR agonist	ABHD5-PLIN5 conf	HNF4 split-luc
COC(=O)C[C@]1(C(=O)OC)CN(C#N)N(c2ccc(Cl)cc2)C12c1ccccc1-c1ccccc12	4	7	-4.4*	78*	55*	16	98*	97*
c1cc2c(cc1[C@H]1OCC3C1CO[C@@H]3c1ccc3c(c1)OCO3)OCO2 (stereo partly specified)	·	1	·	-3	-8	0	·	·
COc1ccc(-c2ccc3c(c2)CN(c2cccc(Cl)c2)Cc2cnnn2-3)cc1	·	·	·	6	11	·	·	·
CCOC(=O)[C@]12Cc3cc(Cl)ccc3[C@H]1N(CC(=O)OC)C(=O)c1ccccc12	·	·	·	38*	19	·	32*	34*
O=c1[nH]c(=O)n(-c2cccc(Cl)c2)c(O)c1/C=N/c1ccccn1	5	10	-0.36	26*	-1	-9	4	27*
CCC1(CC)COP(=O)(OCC(Cl)CCl)OC1 (stereo unspecified)	·	-3	·	1	11	-3	·	·
NS(=O)(=O)c1ccc(-c2ccc(C=C3C(=O)NC(=O)NC3=O)o2)cc1	·	7	·	25*	9	6	91*	95*
C=CCn1cc(C=C2C(=O)N(C)C(=O)N(C)C2=O)c2ccccc21	·	6	·	23*	0	1	7	5
CN(C)c1ccc(-[n+]2c(-c3ccccc3)cc(-c3ccccc3)cc2-c2ccccc2)cc1	11	·	-1.2	26*	1	0	6	3
CN1[C@@H]2CC[C@H]1CC(OC1c3ccccc3CCc3ccccc31)C2 (stereo partly specified)	·	12	·	32*	-3	26	77*	35*
CN1CCCCC1Cc1ccccc1 (stereo unspecified)	·	·	·	0	1	·	·	·
COc1ccc(N2C(=O)NC(=O)/C(=C\c3ccccc3[N+](=O)[O-])C2=O)cc1	15	-1	0.12	23*	10	-1	81*	85*
CSc1nc(N)c(N=Nc2ccc([As](=O)(O)O)cc2)c(=O)[nH]1	·	-2	-0.67	66*	1	-2	68*	52*
CCc1cc2c(cc1-c1csc(C/C(N)=N/O)n1)C(C)(C)CCC2(C)C	·	12	·	-8	-2	·	·	·
COC(=O)C1=C(c2cc3ccccc3s2)C[C@@H]2CC[C@H]1N2C(=O)N1CCC(C)CC1	·	0	·	-9	2	0	·	·
C[C@H]1COc2cccc(N3CCN(C)CC3)c2S(=O)(=O)N1	·	·	·	-6	2	·	·	·
Cc1ccccc1-n1c(/C=C/c2ccccn2)nc2ccccc2c1=O	·	9	-0.65	13	-9	7	·	·
CCOC(=O)[C@]12Cc3cc(OC)ccc3[C@H]1N(Cc1ccccc1)C(=O)c1cc(OC)ccc12	·	·	·	-3	-8	·	·	·
CNS(=O)(=O)c1ccc(N=Cc2c(O)n(-c3cccc(C)c3)c(=O)[nH]c2=O)cc1	0	-2	-0.025	17	-2	-1	·	·
CN1C2CCC1CC(OC(=O)c1ccc(Cl)cc1)C2 (stereo unspecified)	1	6	1.1	0	-1	-1	·	·
CCN(CC)C(=O)Cn1cc(C=C2C(=O)N(C)C(=O)N(C)C2=O)c2ccccc21	·	-7	·	9	6	-2	·	·
CNS(=O)(=O)c1ccc(-c2ccc(C=C3C(=O)NC(=O)NC3=O)o2)cc1	·	-7	·	25*	3	-8	94*	99*
Clc1ccc2c(c1)C(c1ccccc1Cl)=NCc1nnc(N3CCN(CCSc4ccccc4)CC3)n1-2	12	-1	-0.12	26*	3	7	21	9
O=C1c2ccccc2-n2nncc2C2c3cc(Br)ccc3CCN12 (stereo unspecified)	·	·	·	-3	4	·	·	·
CC(=O)Nc1ccc(S(=O)(=O)N2Cc3cnnn3-c3ccccc3C2C#N)cc1 (stereo unspecified)	·	-7	·	1	-13	3	·	·
SMILES	TLR4 MyD88 comp	TLR9-MyD88 block	Dynein transport	ABHD5 PLIN5 PPI	NOD2 RIPK2 PPI	Beta2AR agonist	ABHD5-PLIN5 conf	HNF4 split-luc
N/C(=N\[N+](=O)[O-])N1CCN(C(=O)OC2CCCC2)CC1	·	-8	·	2	-7	-3	·	·
COC(=O)C1=C(c2cc3ccccc3o2)C[C@@H]2CC[C@H]1N2C(=O)NCc1ccco1	·	-23	·	23*	-2	1	8	11
CNC(=O)Oc1cc2c(cc1C(C)(C)C)CCC2	·	0	·	-11	-6	-4	·	·
Cn1c(O)c(C=Nc2cccc(C(F)(F)F)c2)c(=O)n(C)c1=O	·	-3	·	24*	-1	7	6	14*
Cc1c(Br)c(=O)oc2cc(OCC(=O)N3C[C@H]4C[C@@H](C3)c3cccc(=O)n3C4)ccc12	·	2	·	6	-7	-4	·	·
COC(=O)C1=C(c2cccc(C#N)c2)C[C@@H]2CC[C@H]1N2C(=O)N1CCCC1	·	3	·	-2	2	1	·	·
Clc1cccc(N2Cc3cc(-c4ccccc4)ccc3-n3nncc3C2)c1	·	·	·	72*	1	·	47*	27*
CN1CCC(N(C)c2nc(-c3ccc([N+](=O)[O-])cc3)nc3ccccc23)CC1	-4	11	-1.2	29*	0	12	11	2
CNS(=O)(=O)c1ccc(N=Cc2c(O)n(-c3ccccc3)c(=O)[nH]c2=O)cc1	-8	-5	-1.6	40*	-4	5	6	22*
O=C(CF)N(O)c1ccc(C=Cc2ccccc2)cc1	·	15	·	37*	3	1	46*	-4
Cc1ccc(N2C(=O)NC(=O)/C(=C\c3cnc(-c4ccccc4)nc3)C2=O)cc1	3	-2	-0.35	30*	5	3	86*	92*
COC(=O)C1=C(c2ccc(Cl)c(C(F)(F)F)c2)C[C@@H]2CC[C@H]1N2C(=O)N1CCC(O)(c2ccc(Cl)cc2)CC1	·	-13	·	-5	-11	10	·	·
CSc1ncc(/C=C2/C(=O)NC(=O)N(c3ccc(Cl)cc3)C2=O)cn1	7	3	0.64	42*	-2	0	78*	91*
C=C1C(=O)OC2CC3(C)OC3CCC(C)=CC(OC(C)=O)C12 (stereo unspecified)	·	-15	·	33*	16	-47	45*	70*
O=P1(NCCCn2cc[n+](Cc3nc4ccccc4[nH]3)c2)C=C(c2ccccc2)OC(c2ccccc2)=C1	·	-2	-0.64	26*	-7	-13	12	-1
Cc1ccc(-c2cc(-c3ccccc3)cc(-c3ccccc3)[n+]2-c2ccccc2)cc1	·	-1	·	13	13	32	·	·
COC(=O)C1=C(c2cc3ccccc3o2)C[C@@H]2CC[C@H]1N2C(=O)NCc1cccc2ccccc12	·	-6	·	7	0	-9	·	·

Bioassay records from PubChem BioAssay.
